Measurements collected from several papers.
Target: Cytochrome P450 3A4 (CYP3A4, Homo sapiens, UniProt P08684)
Effect on: enzyme activity
Mode: inhibitor

For `COc1cc2c(c(OC)c1OC)-c1c(cc3c(c1OC)OCO3)C[C@H](C)[C@](C)(O)[C@H]2OC(=O)c1ccccc1`, the IC50 was 0.14 µM (15 min, pH 7.4).
The IC50 of `Nc1nc(N)c2nc(C(=O)NCc3cccc(C(F)(F)F)c3)cnc2n1` is reported as 13.8 µM (luciferase).
`COc1ccn2c(Nc3ccccc3F)c(-c3ccncn3)nc2c1` has an IC50 of 0.27 µM.
`COC(=O)C1CCN(C(=O)c2ccc(SCc3cnc4nc(N)nc(N)c4n3)nc2)CC1` has an IC50 of 11.7 µM (luciferase).
`O=C(NCCN1CCCC1)c1cc(-c2ccc(CN3CCOCC3)cc2)nc2ccc(F)cc12` has an IC50 of over 100 µM (human, liver microsomes; midazolam probe).
`Nc1nc(N)c2nc(CNc3ccc(C(=O)c4ccccc4)cc3)cnc2n1` has an IC50 of 43.7 µM (luciferase).
The IC50 of `CC1=CC(=O)C(C(C)C)=CC1=O` is reported as 1.2 µM (fluorescence; pH 7.4).
For `COc1ccc2c(Cc3ccccc3F)c3[n+](cc2c1OC)CCc1cc2c(cc1-3)OCO2`, the IC50 was 0.8 µM.
`Cc1ccc2nc(-c3ccccc3)c(CNc3ccc(F)cc3)n2c1` has an IC50 of 0.27 µM.
With `COc1ccc2c(Cc3ccccc3F)c3n(c(=O)c2c1OC)CCc1cc2c(cc1-3)OCO2` the IC50 was 2.7 µM.
For `CCCCC1=NC2(CCCC2)C(=O)N1Cc1ccc(-c2ccccc2S(=O)(=O)Nc2noc(C)c2C)c(COCC)c1`, the Ki was 6.33 µM.
With `CCc1cc(/C(C)=N/OCc2ccc(C3CCCCC3)c(C(F)(F)F)c2)ccc1CN1CC(C(=O)O)C1` the IC50 was 0.6 µM (human, liver microsomes; 20 min, testosterone probe).
